Assay results from different studies.
Lines come from different studies, so protocols differ.
Target: Tyrosine-protein kinase ITK/TSK (ITK, Homo sapiens, UniProt Q08881)
One construct used (Q08881 1-620): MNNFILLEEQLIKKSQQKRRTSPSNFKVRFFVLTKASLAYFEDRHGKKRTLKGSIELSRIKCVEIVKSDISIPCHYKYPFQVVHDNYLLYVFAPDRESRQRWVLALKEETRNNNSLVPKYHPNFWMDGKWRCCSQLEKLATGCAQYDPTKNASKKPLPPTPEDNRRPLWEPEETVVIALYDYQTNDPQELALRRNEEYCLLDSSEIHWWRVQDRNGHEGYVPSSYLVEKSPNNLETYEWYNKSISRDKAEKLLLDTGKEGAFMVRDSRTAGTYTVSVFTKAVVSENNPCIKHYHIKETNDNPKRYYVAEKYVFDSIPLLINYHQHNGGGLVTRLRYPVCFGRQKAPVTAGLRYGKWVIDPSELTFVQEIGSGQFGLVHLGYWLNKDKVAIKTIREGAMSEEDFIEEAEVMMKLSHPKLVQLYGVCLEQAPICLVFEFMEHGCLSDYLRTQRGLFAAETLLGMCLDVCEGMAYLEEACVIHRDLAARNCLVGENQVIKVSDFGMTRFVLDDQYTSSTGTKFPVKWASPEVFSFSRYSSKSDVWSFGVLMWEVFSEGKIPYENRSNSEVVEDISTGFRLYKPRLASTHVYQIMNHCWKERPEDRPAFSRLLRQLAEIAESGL

Cc1cnn2ncc(-c3ccnc(N(C)C)n3)c2c1  remaining binding (binding; 1 µM): 100%
O=C(c1ccc(Nc2ncc(Cl)c(-c3cc4ccccc4s3)n2)cc1)N1CCC(N2CCCC2)CC1  remaining binding (binding; competition with immobilised ligand; 1 µM): 50%
CNC(=O)[C@@H]1CC[C@@H](n2c(-c3ccc4cnccc4c3)nc3ccc(C(=O)NCc4cccc(C(N)=O)c4)cc32)C1  remaining binding (binding; competition with immobilised ligand; 1 µM): 99%
C[C@@H]1CCN(c2nccc(-c3cnn4ncccc34)n2)C1  remaining binding (binding; 1 µM): 91%
C[C@H](c1ccnc(Nc2nc3ccc(-c4cc(N(C)C)ncn4)cc3[nH]2)c1)N1CCN(C(=O)CC(F)(F)F)CC1  remaining binding (cell-free assay; competition with immobilised ligand; 0.1 µM): 100%
c1cncc(-c2cccc(Nc3nccc(NC4CCCCC4)n3)c2)c1  remaining binding (binding; competition with immobilised ligand; 10 µM): 80%
O=C(NCCCN1CCOCC1)c1ccc(Nc2nccc(-c3cc4ccccc4s3)n2)cc1  remaining binding (binding; competition with immobilised ligand; 1 µM): 100%
Cn1nc(C(=O)NCc2ccc(C(=O)O)cc2)cc1-c1ccc2[nH]ccc2c1  remaining binding (cell-free assay; competition with immobilised ligand; 0.1 µM): 85%
CN(C)c1ncc(F)c(-c2cnn3ncccc23)n1  remaining binding (binding; 1 µM): 100%
COc1ccc2c(c1)O[C@H](c1ccc(OC)c(OC)c1)C[C@@H]2NC(=O)C1(c2ccc3c(c2)OC(F)(F)O3)CC1  remaining binding (cell-free assay; competition with immobilised ligand; 1 µM): 100%
O=C(NCCCN1CCOCC1)c1ccc(Nc2ncc(Cl)c(-c3ccc(Cl)s3)n2)cc1  remaining binding (binding; competition with immobilised ligand; 1 µM): 40%
COc1cnc(Nc2cccc(S(N)(=O)=O)c2)nc1N1CCN(c2ccccc2)CC1  remaining binding (binding; competition with immobilised ligand; 1 µM): 95%
O=C(O)[C@H]1[C@H](Cn2nnc3ccccc3c2=O)CC[C@@H]1C(=O)c1ccc(OCCC2CCOCC2)cc1  remaining binding (cell-free assay; competition with immobilised ligand; 1 µM): 100%
Nc1ncc2c(n1)-c1c([nH]c3ccc(C#CC4CC4)cc13)CCCC2  remaining binding (binding; competition with immobilised ligand; 1 µM): 92%
CN(C)c1nccc(-c2cnc3ncccn23)n1  remaining binding (binding; 1 µM): 88%
CC(=O)C1=C(C)N(c2cccc(C(F)(F)F)c2)C(=O)N[C@@H]1c1ccc(C#N)nc1  remaining binding (cell-free assay; competition with immobilised ligand; 1 µM): 90.4%
N[C@@H]1CCN(c2nccc(-c3cnn4ncccc34)n2)C1  remaining binding (binding; 1 µM): 93%
COc1cc(-c2cn(C3CCc4c(F)cccc4N(CC(F)(F)F)C3=O)nn2)ccc1-n1cnc(C)c1 (centres unmarked)  remaining binding (cell-free assay; competition with immobilised ligand; 1 µM): 100%
CN(c1nccc(-c2cnn3ncccc23)n1)C1CC1  remaining binding (binding; 1 µM): 100%
O=C(NCC1CCOCC1)c1n[nH]cc1NC(=O)c1c(F)cccc1F  remaining binding (binding; competition with immobilised ligand; 1 µM): 100%
